According to ChEMBL document CHEMBL2157922, “Synthesis and antifungal activity of diverse C-2 pyridinyl and pyridinylvinyl substituted quinolines” (2012):
Values after ≈ are worked out from the molar mass of the structure shown. Each block holds one compound with its values, some of them ahead of it.

Assays:
Cryptococcus neoformans [1] = test: Antifungal activity against Cryptococcus neoformans ATCC 32264 after 48 hrs by broth microdilution technique; assay type: functional; settings: ATCC 32264, 48 h
In short: (§1)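 Yeasts were tested by CLSI broth microdilution in RPMI-1640 buffered to pH 7.0 with MOPS, with compound from 250 down to 0.98 in DMSO stocks. Trays were held at 30 °C in a moist, dark chamber. MIC100, the lowest concentration giving total visual inhibition against the growth control, was read by eye at 48 h.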

Aspergillus flavus = test: Antifungal activity against Aspergillus flavus ATCC 9170 after 48 hrs by broth microdilution technique; assay type: functional; settings: ATCC 9170, 48 h
In short: (§2)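 Moulds and dermatophytes were run by CLSI broth microdilution in MOPS-buffered RPMI-1640 at pH 7.0. Aspergillus was incubated at 30 °C and dermatophytes at 28–30 °C, in a moist, dark chamber. MIC100, the lowest concentration with no visible growth, was read visually at a time set by growth of the control fungus.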

Aspergillus niger = test: Antifungal activity against Aspergillus niger ATCC 9029 after 48 hrs by broth microdilution technique; assay type: functional; settings: ATCC 9029, 48 h; in short: as §2
Nannizzia gypsea = test: Antifungal activity against Microsporum gypseum CCC 115 after 48 hrs by broth microdilution technique; assay type: functional; settings: CCC 115, 48 h; in short: as §2
Trichophyton rubrum = test: Antifungal activity against Trichophyton rubrum CCC 113 after 48 hrs by broth microdilution technique; assay type: functional; settings: CCC 113, 48 h
[2] = tested on: Trichophyton mentagrophytes; test: Antifungal activity against Trichophyton mentagrophytes ATCC 9972 after 48 hrs by broth microdilution technique; assay type: functional; settings: ATCC 9972, 48 h; in short: as §2
Saccharomyces cerevisiae = test: Antifungal activity against Saccharomyces cerevisiae ATCC 9763 after 48 hrs by broth microdilution technique; assay type: functional; settings: ATCC 9763, 48 h; in short: as §1
Aspergillus fumigatus = test: Antifungal activity against Aspergillus fumigatus ATCC 26934 after 48 hrs by broth microdilution technique; assay type: functional; settings: ATCC 26934, 48 h; in short: as §2
Candida albicans [3] = test: Antifungal activity against Candida albicans ATCC 10231 after 48 hrs by broth microdilution technique; assay type: functional; settings: ATCC 10231, 48 h; in short: as §1
Candida albicans [4] = test: Antifungal activity against Candida albicans CCC 125 after 48 hrs by broth microdilution technique; assay type: functional; settings: CCC 125, 48 h
Cryptococcus neoformans [5] = test: Antifungal activity against Cryptococcus neoformans IM 972751 after 48 hrs by broth microdilution technique; assay type: functional; settings: IM 972751, 48 h
In short: (§3)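 C. neoformans was tested by 96-well RPMI-1640 microdilution, with DMSO-matched growth and sterility control wells. Plates were incubated 48 h at 30 °C in a moist, dark chamber and read at OD405. % inhibition = 100 − (CTW − SCW)/(GCW − SCW), in duplicate. For the clinical isolates, MIC80 and MIC50 are the lowest concentrations giving 80% and 50% inhibition.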

Candida albicans [6] = test: Antifungal activity against Candida albicans CCC 126 after 48 hrs by broth microdilution technique; assay type: functional; settings: CCC 126, 48 h
Cryptococcus neoformans [7] = test: Antifungal activity against Cryptococcus neoformans IM 983040 after 48 hrs by broth microdilution technique; assay type: functional; settings: IM 983040, 48 h; in short: as §3
Cryptococcus neoformans [8] = test: Antifungal activity against Cryptococcus neoformans IM 972724 after 48 hrs by broth microdilution technique; assay type: functional; settings: IM 972724, 48 h; in short: as §3
Candida parapsilosis = test: Antifungal activity against Candida parapsilosis CCC 124 after 48 hrs by broth microdilution technique; assay type: functional; settings: Lodderomyces parapsilosis, CCC 124, 48 h
Candida albicans [9] = test: Antifungal activity against Candida albicans CCC 130 after 48 hrs by broth microdilution technique; assay type: functional; settings: CCC 130, 48 h
Cryptococcus neoformans [10] = test: Antifungal activity against Cryptococcus neoformans IM 00319 after 48 hrs by broth microdilution technique; assay type: functional; settings: IM 00319, 48 h; in short: as §3
Cryptococcus neoformans [11] = test: Antifungal activity against Cryptococcus neoformans IM 983036 after 48 hrs by broth microdilution technique; assay type: functional; settings: IM 983036, 48 h; in short: as §3
Candida albicans [12] = test: Antifungal activity against Candida albicans CCC 130 after 24 hrs by broth microdilution technique; settings: CCC 130, 24 h
Cryptococcus neoformans [13] = test: Antifungal activity against Cryptococcus neoformans IM 042074 after 48 hrs by broth microdilution technique; assay type: functional; settings: IM 042074, 48 h; in short: as §3
Candida albicans [14] = test: Antifungal activity against Candida albicans CCC 129 after 48 hrs by broth microdilution technique; assay type: functional; settings: CCC 129, 48 h
Pichia kudriavzevii = test: Antifungal activity against Candida krusei CCC 117 after 48 hrs by broth microdilution technique; assay type: functional; settings: CCC 117, 48 h
Nakaseomyces glabratus = test: Antifungal activity against Candida glabrata CCC 115 after 48 hrs by broth microdilution technique; assay type: functional; settings: CCC 115, 48 h
Candida albicans [15] = test: Antifungal activity against Candida albicans ATCC 10231 at 31.2 ug/ml after 24 hrs; assay type: functional; settings: ATCC 10231, 24 h
In short: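 C. albicans was grown in 96-well RPMI-1640 broth microdilution with compound wells diluted from DMSO stocks. Growth wells with matched DMSO and sterility wells were included. After 24 h at 30 °C in a moist, dark chamber, OD405 was read. % inhibition = 100 − (CTW − SCW)/(GCW − SCW) OD, done in duplicate.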

Candida albicans [16] = test: Antifungal activity against Candida albicans CCC 128 after 48 hrs by broth microdilution technique; assay type: functional; settings: CCC 128, 48 h
Candida tropicalis = test: Antifungal activity against Candida tropicalis CCC 131 after 48 hrs by broth microdilution technique; assay type: functional; settings: CCC 131, 48 h
Candida albicans [17] = test: Antifungal activity against Candida albicans CCC 127 after 48 hrs by broth microdilution technique; assay type: functional; settings: CCC 127, 48 h

MIC (Cryptococcus neoformans [1]): 125 µg/mL (≈ 519 µM)
MIC (Aspergillus flavus): > 250 µg/mL
MIC (Aspergillus niger): > 250 µg/mL
MIC (Nannizzia gypsea): 31 µg/mL (≈ 129 µM)
MIC (Trichophyton rubrum): 31 µg/mL (≈ 129 µM)
MIC [2]: 62 µg/mL (≈ 258 µM)
MIC (Saccharomyces cerevisiae): > 250 µg/mL
MIC (Aspergillus fumigatus): > 250 µg/mL
MIC (Candida albicans [3]): > 250 µg/mL
SMILES: Clc1cccc2ccc(-c3ccncc3)nc12
MFC (Cryptococcus neoformans [1]): 250 µg/mL (≈ 1040 µM)
MFC (Nannizzia gypsea): 62 µg/mL (≈ 258 µM)
MFC (Trichophyton rubrum): 62 µg/mL (≈ 258 µM)
MFC [2]: 125 µg/mL (≈ 519 µM)

MIC (Cryptococcus neoformans [1]): > 250 µg/mL
MIC (Aspergillus flavus): 250 µg/mL (≈ 937 µM)
MIC (Aspergillus niger): > 250 µg/mL
MIC (Nannizzia gypsea): 250 µg/mL (≈ 937 µM)
MIC (Trichophyton rubrum): 250 µg/mL (≈ 937 µM)
MIC [2]: 250 µg/mL (≈ 937 µM)
MIC (Saccharomyces cerevisiae): > 250 µg/mL
MIC (Aspergillus fumigatus): 250 µg/mL (≈ 937 µM)
MIC (Candida albicans [3]): > 250 µg/mL
SMILES: Clc1ccc2nc(/C=C/c3cccnc3)ccc2c1
MFC (Aspergillus flavus): > 250 µg/mL
MFC (Nannizzia gypsea): > 250 µg/mL
MFC (Trichophyton rubrum): > 250 µg/mL
MFC [2]: > 250 µg/mL
MFC (Aspergillus fumigatus): > 250 µg/mL

MIC (Cryptococcus neoformans [1]): 125 µg/mL (≈ 469 µM)
MIC50 (Cryptococcus neoformans [1]): 15.6 µg/mL (≈ 58.5 µM)
MIC80 (Cryptococcus neoformans [1]): 31.2 µg/mL (≈ 117 µM)
MIC (Aspergillus flavus): 250 µg/mL (≈ 937 µM)
MIC50 (Candida albicans [4]): 31.2 µg/mL (≈ 117 µM)
MIC80 (Candida albicans [4]): 125 µg/mL (≈ 469 µM)
MIC50 (Cryptococcus neoformans [5]): 15.6 µg/mL (≈ 58.5 µM)
MIC80 (Cryptococcus neoformans [5]): 31.2 µg/mL (≈ 117 µM)
MIC (Aspergillus niger): 250 µg/mL (≈ 937 µM)
MIC50 (Candida albicans [6]): 31.2 µg/mL (≈ 117 µM)
MIC80 (Candida albicans [6]): 62.5 µg/mL (≈ 234 µM)
MIC50 (Cryptococcus neoformans [7]): 15.6 µg/mL (≈ 58.5 µM)
MIC80 (Cryptococcus neoformans [7]): 62.5 µg/mL (≈ 234 µM)
MIC (Nannizzia gypsea): 62 µg/mL (≈ 232 µM)
MIC50 (Cryptococcus neoformans [8]): 31.2 µg/mL (≈ 117 µM)
MIC80 (Cryptococcus neoformans [8]): 62.5 µg/mL (≈ 234 µM)
MIC50 (Candida parapsilosis): > 250 µg/mL
MIC80 (Candida parapsilosis): > 250 µg/mL
MIC80 (Candida albicans [9]): 62.5 µg/mL (≈ 234 µM)
MIC50 (Cryptococcus neoformans [10]): 31.2 µg/mL (≈ 117 µM)
MIC80 (Cryptococcus neoformans [10]): 62.5 µg/mL (≈ 234 µM)
MIC50 (Cryptococcus neoformans [11]): 7.8 µg/mL (≈ 29.2 µM)
MIC80 (Cryptococcus neoformans [11]): 62.5 µg/mL (≈ 234 µM)
MIC50 (Candida albicans [12]): 31.2 µg/mL (≈ 117 µM)
MIC50 (Cryptococcus neoformans [13]): 15.6 µg/mL (≈ 58.5 µM)
MIC80 (Cryptococcus neoformans [13]): 62.5 µg/mL (≈ 234 µM)
MIC50 (Candida albicans [14]): 31.2 µg/mL (≈ 117 µM)
MIC80 (Candida albicans [14]): 62.5 µg/mL (≈ 234 µM)
MIC (Trichophyton rubrum): 62 µg/mL (≈ 232 µM)
MIC [2]: 62 µg/mL (≈ 232 µM)
MIC50 (Pichia kudriavzevii): > 250 µg/mL
MIC80 (Pichia kudriavzevii): > 250 µg/mL
MIC50 (Nakaseomyces glabratus): > 250 µg/mL
MIC80 (Nakaseomyces glabratus): > 250 µg/mL
MIC50 (Candida albicans [16]): 62.5 µg/mL (≈ 234 µM)
MIC80 (Candida albicans [16]): 125 µg/mL (≈ 469 µM)
MIC (Saccharomyces cerevisiae): 125 µg/mL (≈ 469 µM)
MIC50 (Candida tropicalis): 31.2 µg/mL (≈ 117 µM)
MIC80 (Candida tropicalis): 125 µg/mL (≈ 469 µM)
MIC (Aspergillus fumigatus): 250 µg/mL (≈ 937 µM)
MIC50 (Candida albicans [17]): 31.2 µg/mL (≈ 117 µM)
MIC80 (Candida albicans [17]): 62.5 µg/mL (≈ 234 µM)
MIC (Candida albicans [3]): 125 µg/mL (≈ 469 µM)
MIC50 (Candida albicans [3]): 15.6 µg/mL (≈ 58.5 µM)
MIC80 (Candida albicans [3]): 31.2 µg/mL (≈ 117 µM)
SMILES: Clc1ccc2nc(/C=C/c3ccncc3)ccc2c1
MFC (Cryptococcus neoformans [1]): 250 µg/mL (≈ 937 µM)
MFC (Aspergillus flavus): > 250 µg/mL
MFC (Aspergillus niger): > 250 µg/mL
MFC (Nannizzia gypsea): 125 µg/mL (≈ 469 µM)
MFC (Trichophyton rubrum): 125 µg/mL (≈ 469 µM)
MFC [2]: 125 µg/mL (≈ 469 µM)
inhibition at 31.2 µg/mL (Candida albicans [15]): 80%
MFC (Saccharomyces cerevisiae): > 250 µg/mL
MFC (Aspergillus fumigatus): > 250 µg/mL
MFC (Candida albicans [3]): > 250 µg/mL
